# Most compounds without a hit are left out; they make up all but 1.6% or so of the library.
# eIF4E-4G inh = eIF4E/eIF4G interaction inhibition in translation initiation | P63073+Q04637 | TR-FRET eIF4E-eIF4GI(517-606) binding, 2 h | inhibition, % at 21.7 µM | 220,000 tested, 0.37% active | AID 782;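 further: 0% = full FRET control wells and 100% = background wells lacking eIF4GI fragment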
# Tb MetRS inh = blocks T. brucei methionyl-tRNA synthetase activity | purified T. brucei MetRS, ATP depletion, Kinase-Glo luminescence | inhibition, % at 11.9 µM | 360,000 tested, 0.4% active | AID 624268;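 active means inhibition above a per-plate cutoff of the control wells' mean inhibition plus 3 SD, cut at about 5.5% in these data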;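 further: 0% = DMSO wells median and 100% = median of wells with control inhibitor compound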
#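 Dosing: 11.9 µM compound single dose, 0.9% DMSO; Assay system: purified T. brucei MetRS enzyme; Measured by: Kinase-Glo luciferase luminescence reporting remaining unconsumed ATP; Schedule: 15 min plus 2 h at 25 °C.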
# 14-3-3 Bad PPI = disrupts binding of bovine 14-3-3 zeta to phospho-Bad peptide; TR-FRET 14-3-3zeta/Dy647-pBad peptide displacement, 1 h; inhibition, % at 21.7 µM; 220,000 tested, 0.71% active; AID 781;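 active means inhibition above about 70%, limit read from the data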;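 further: 0% = full 14-3-3 plus peptide FRET controls and 100% = background without 14-3-3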
# p97 inhibitor = human p97 ATPase inhibition; P55072; recombinant p97 ATPase, Kinase-Glo ATP luminescence, 3 h; inhibition, % at 8 µM; 220,000 tested, 0.42% active; AID 1481; in the data active means inhibition above about 15%;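 further: 0% = DMSO vehicle and 100% = wells lacking enzyme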
# Target sequence (P55072 whole entry, looked up): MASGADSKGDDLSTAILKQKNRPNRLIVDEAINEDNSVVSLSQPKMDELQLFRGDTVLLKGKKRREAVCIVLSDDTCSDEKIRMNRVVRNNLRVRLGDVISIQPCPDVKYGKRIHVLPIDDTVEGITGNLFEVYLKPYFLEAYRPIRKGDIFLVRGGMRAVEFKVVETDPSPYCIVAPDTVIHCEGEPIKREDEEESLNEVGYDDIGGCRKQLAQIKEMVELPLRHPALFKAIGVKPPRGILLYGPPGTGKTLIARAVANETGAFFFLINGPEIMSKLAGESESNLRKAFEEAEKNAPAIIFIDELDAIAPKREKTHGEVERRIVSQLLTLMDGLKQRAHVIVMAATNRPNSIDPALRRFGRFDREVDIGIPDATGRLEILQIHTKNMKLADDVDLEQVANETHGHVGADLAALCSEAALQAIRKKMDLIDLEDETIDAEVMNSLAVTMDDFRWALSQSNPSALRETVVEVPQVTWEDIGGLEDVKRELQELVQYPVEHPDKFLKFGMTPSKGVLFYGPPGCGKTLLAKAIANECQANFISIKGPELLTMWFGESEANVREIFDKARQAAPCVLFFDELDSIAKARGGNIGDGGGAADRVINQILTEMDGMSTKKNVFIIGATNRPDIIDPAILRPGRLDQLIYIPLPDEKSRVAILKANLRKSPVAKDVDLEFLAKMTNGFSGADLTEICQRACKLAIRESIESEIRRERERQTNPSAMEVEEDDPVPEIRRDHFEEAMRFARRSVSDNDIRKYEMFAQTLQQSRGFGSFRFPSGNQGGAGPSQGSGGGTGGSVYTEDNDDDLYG
# p47phox inh = blocks human p47phox regulatory protein of NADPH oxidases; P14598; p47phox/p22phox peptide binding, fluorescence polarization, 2 h; inhibition, % at 24.7 µM; 220,000 tested, 0.53% active; AID 1274;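 further: 0% = p47phox with labelled peptide and 100% = labelled peptide alone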
# UBC9 SUMO inh = SUMOylation inhibition. 290,000 tested, 0.36% active. inhibition, % at 35 µM. HTRF SUMOylation assay, SAE1/SAE2 + UBC9, in vitro. P63279. AID 2006; in the data active means inhibition above about 50%, passing the limit was not always enough; inconclusive means no clear call, values can overlap the other calls
# Starred values were filed as active, the others as inactive; ? = inconclusive; nt = no result given; ! = not confirmed by another sample; [ ] = another dose, or the depositor's remark.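 How the source made its calls, unless noted: active means inhibition above about 30% (limit read from the data); inactive means the rest.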
SMILES,eIF4E-4G inh,Tb MetRS inh,14-3-3 Bad PPI,p97 inhibitor,p47phox inh,UBC9 SUMO inh
CC(C)Oc1ccc(F)cc1-c1cc(C(=O)NCc2ccc(F)cc2)[nH]n1,nt,0,nt,nt,nt,nt
CCC(C)/C(C)=N/NC(=O)CSc1nc2ccccc2[nH]1 (centres undefined),0,1,6,4,-8,19
N#C/C(=C\c1cccnc1)c1ccccn1,nt,0,nt,nt,nt,22
CCC(Oc1ccccc1)C(=O)NCCCN1CCOCC1 (centres undefined),nt,0,nt,nt,nt,1
COc1cccc(OC)c1OCCN(C)C,-3,0,86*,6,-5,11
O=S(=O)(NCC[C@@H]1CC[C@H](NS(=O)(=O)c2cccc(F)c2)[C@@H](CO)O1)c1cccc(F)c1,nt,-1,nt,nt,nt,nt
CCOc1ccc(-n2c(-c3ccco3)n[nH]c2=S)cc1,34*[fluorescence artefact?],-1,8,7,-4,9
CC(C)NC(=O)c1cc(C2CCCCN2S(=O)(=O)c2cccc3cccnc23)on1 (centres undefined),nt,0,nt,nt,nt,nt
O=S(=O)(/C=C/C=C/S(=O)(=O)c1ccccc1)c1ccccc1,nt,-1,nt,nt,nt,nt
CC(C)N1C(=O)NC2(c3ccccc3)N(C)C(=O)N(C)C12c1ccccc1 (centres undefined),7,0,3,-6,-3,2
S=C1Nc2ccccc2CS1,nt,-1,nt,nt,nt,nt
O=C(NCCCN1CCc2ccccc2C1)Nc1ccc(Br)cc1,3,3,6,-3,-14,-3
CC(C)CC(CO)N1CCN(C(=O)c2ccc(Cl)cc2)CCC1=O (centres undefined),nt,1,nt,nt,nt,nt
COc1ccc(CN2CCN(C(=O)c3cccs3)CC2)cc1Br,19,-1,78*,2,10,24
CC(C)[C@@H]1NC(=O)c2cc([N+](=O)[O-])cc(I)c2NCC[C@@H](C(N)=O)NC(=O)[C@H](CO)NC1=O,9,nt,2,18*,-6,2
O=C(Cc1cccs1)N=Nc1c(O)[nH]c2ccccc12,-1,-1,7,8,10,-21
Cc1cc(C)c2c(=O)n(CC(=O)NC3CCCC3)sc2n1,6,-1,-2,0,42*,18
CCCC(=Nc1ccccc1)C1=C(O)C(C(=O)OC)C(C)(C)CC1=O (centres undefined),-1,-1,13,1,-9,38
COc1ccccc1OCCC(=O)Nc1cccc(S(=O)(=O)N2CCOCC2)c1,nt,1,nt,nt,nt,nt
COc1ccc(CNC(=O)CCS(=O)(=O)c2cc3c(cc2Cl)NC(=O)CO3)cc1,nt,-1,nt,nt,nt,2
CCCCc1c(-c2ccccc2OC)ncn1Cc1ccc(Cl)cc1,nt,-1,nt,nt,nt,nt
CCCCc1ccc(/C=C2\C(=O)c3ccccc3C(O)=C2C(=O)OCC)cc1,4,nt,-15,-3,58*,2
COc1ccc(C=C2NC(=S)NC2=O)cc1,nt,0,nt,nt,nt,nt
C/C(=N\NC(=O)c1cccnc1)c1ccc(OC2OCCOC2Oc2ccc(/C(C)=N/NC(=O)c3cccnc3)cc2)cc1 (centres undefined),15,-1,87*,-3,9,2
CCOC(=O)C1=C(C)N(C)C(=O)NC1c1c(C)nn(-c2ccc(C)cc2)c1Cl (centres undefined),7,-1,28,-2,2,-8
SMILES,eIF4E-4G inh,Tb MetRS inh,14-3-3 Bad PPI,p97 inhibitor,p47phox inh,UBC9 SUMO inh
CCOC(=O)C[n+]1c(C)sc2ccc(OC)cc21,-5,0,80*,3,0,19
O=c1c2ccccc2oc2nc3ccn(Cc4ccncc4)c(=O)c3cc12,2,nt,8,0,-47,68*
CC(/C=N/n1c(-c2ccc(C)cc2)n[nH]c1=S)=C\c1ccco1,1,0,-5,3,-5,19
CCOC(=O)c1c(C)[nH]c(C(=O)COC(=O)c2cnc(C)cn2)c1C,1,0,80*,1,-9,23
CN(Cc1ccc2nsnc2c1)C(=O)C1CCC(=O)N(CCc2ccccc2)C1 (centres undefined),nt,0,nt,nt,nt,nt
CCOC(=O)C1CCCN(c2ncnc3c2oc2ccccc23)C1 (centres undefined),7,0,83*,-7,-8,31
Cc1ccccc1S(=O)(=O)N1[C@@H](c2ccc(Cl)cc2)C(C(=O)O)=CC[C@H]1c1ccc(Cl)cc1,nt,0,nt,nt,nt,nt
CCN(CC)CC(=O)Nc1c(C)cccc1C,2,0,-4,20*!,2,-3
C(=N\Nc1nc2ccccc2[nH]1)/c1ccc2c(c1)OCO2,-1,4,-8,-1,-21,-10
COCCNC(=O)c1onc(CSc2ccc(F)c(F)c2)c1C(=O)O,2,0,77*,-2,6,-18
S=C(Nc1cccc(Cl)c1)N(CCCN1CCCC1)Cc1cccn1Cc1ccc(Cl)cc1,6,2,25,-3,43*,-14
O=C(Oc1ccc[nH]c1=O)c1cc([N+](=O)[O-])cc([N+](=O)[O-])c1,6,-1,0,9,-4,98*
Cc1ccc(C(=O)COC(=O)c2ccc3c(c2)C(=O)N(c2cccc4ncccc24)C3=O)cc1,21,-1,88*,-1,84*,13
Cc1onc(-c2c(Cl)cccc2Cl)c1C(=O)N1CCN(c2ccccc2)CC1,5,-1,-4,-1,-2,-15
CCN(CC)Cc1cc(O)c(CN(CC)CC)cc1O,23,1,17,2,46*,42
Cc1onc(-c2c(Cl)cccc2Cl)c1C(=O)N1CCN(c2ncccn2)CC1,2,0,11,-5,55*,11
Cc1ccn2c(NC(=O)c3ccccc3)c(-c3cccs3)nc2c1,5,-1,70*[fluorescence artefact?],3,-34,3
O=C(CSc1nnc(SCc2cccc3ccccc23)s1)N=Nc1c(O)[nH]c2ccccc12,6,nt,49,3,32*,6
O=C(O)Cn1c(O)c(C=Nc2ccccc2)sc1=S,-2,0,9,-3,-16,12
O=C(NCc1nc2ccccc2[nH]1)C1=C[C@H](C2CC2)C[C@H](OCCCCO)O1,0,0,-4,-1,-8,8
CC(=O)C1=C(C)NC(SCc2ccc(C#N)cc2)=C(C#N)C1c1ccco1 (centres undefined),44*[fluorescence artefact?],0,-23,6,1,2
Cc1[nH]ccc2c1[nH]c1cc(=O)ccc12,0,0,-11,3,46*,31
O=C(O)C1=CCC(c2ccc(Cl)c(Cl)c2)N(S(=O)(=O)c2ccc(F)cc2)C1c1cccc(F)c1 (centres undefined),nt,0,nt,nt,nt,nt
CC1CCCN(c2nc3ccccc3nc2C(C#N)S(=O)(=O)c2ccccc2)C1 (centres undefined),6,1,5,1,-21,50*
O=c1c2ccccc2sc2nc(C3CCCCC3)n(Cc3ccco3)c(=O)c12,-71,-1,73*,7,-7,8
CCOC(=O)[C@H]1[C@H]2COc3cc(OC)ccc3[C@@H]2N2C(=O)CN(C)C(=O)[C@@]12C,nt,0,nt,nt,nt,nt
